Laboratory results as given in publication PMC10606955 (Chemico-biological interactions, 2023).
“And” between values parts separate entries of the source, which are not always exact repeats. Equal values may be shown once. “Also recorded” adds a separate entry of the source.

Columns and labels:
[1] = biological target: T1, carboxylesterase 1 (CES1) (Homo sapiens, UniProt P23141); test: Concentration response curves for inhibition of CES1; type: biochemical; settings: 200 μM OST, CES1 S9; for IC50: read-out: IC50 (kratom alkaloids), alkaloid 0–128 μM, 1% DMSO
T1 sequence (P23141 18-567): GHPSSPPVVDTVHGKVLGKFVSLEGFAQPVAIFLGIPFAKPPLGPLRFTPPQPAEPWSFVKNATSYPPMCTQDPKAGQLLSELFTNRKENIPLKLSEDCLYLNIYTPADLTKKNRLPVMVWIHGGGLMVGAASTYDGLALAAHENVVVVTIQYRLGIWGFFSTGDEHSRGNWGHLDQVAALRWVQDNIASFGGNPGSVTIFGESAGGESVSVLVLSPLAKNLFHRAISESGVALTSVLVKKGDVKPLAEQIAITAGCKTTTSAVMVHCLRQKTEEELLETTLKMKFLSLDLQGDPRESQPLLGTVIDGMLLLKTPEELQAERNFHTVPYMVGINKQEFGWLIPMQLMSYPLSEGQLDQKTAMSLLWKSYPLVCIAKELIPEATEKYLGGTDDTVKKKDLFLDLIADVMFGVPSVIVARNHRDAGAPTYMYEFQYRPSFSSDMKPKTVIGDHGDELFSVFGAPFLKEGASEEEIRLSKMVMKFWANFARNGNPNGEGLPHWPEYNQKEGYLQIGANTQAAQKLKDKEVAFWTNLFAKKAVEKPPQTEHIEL
In short: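 CES1 S9 (supernatant, 9000g, from sonicated Flp-In-293 cells expressing wild-type CES1) at 20 μg/mL in 50 mM phosphate buffer. Test compound at 0–128 μM, or extracts at 0–128 μg/mL, in 1% DMSO with 200 μM oseltamivir, 15 min at 37°C. Stopped with 4 volumes acetonitrile containing ritalinic acid internal standard. Oseltamivir carboxylate measured by LC-MS/MS and expressed relative to DMSO control; IC50 fitted by modified Hill equation.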

[2] = biological target: T1, carboxylesterase 1 (CES1); test: Time-dependent inhibition of CES1; type: biochemical; settings: for Ratio of Preincubation to No Preincubation (IC50, alkaloids): 30 min preincubation; for IC50: mean ± S.E., 200 μM OST
[3] = biological target: T1, carboxylesterase 1 (CES1); test: Reversible inhibition kinetics of CES1; type: biochemical; settings: for α (reversible inhibition type): 1 = noncompetitive, infinity = competitive, between = mixed-type; for α (reversible inhibition type) / Vmax: mean ± S.D.; for Vmax: OC formation, fit parameter, triplicate experiments; for type of reversible inhibition of CES1: from modified Michaelis-Menten model
[4] = human, 2g dose of kratom; cited from earlier work
[5] = Preincubation 30 min with CES1 S9

C=C[C@H]1CN2CCc3c([nH]c4cccc(OC)c34)[C@@H]2C[C@@H]1/C(=C\OC)C(=O)OC [paynantheine]
concentration dependence of CES1 inhibition [1]: concentration-dependent reversible inhibition | IC50 [1]: 32.9 µM and < 50 µM | Ratio of Preincubation to No Preincubation (IC50, alkaloids) [2]: 1.38 | IC50 ([2]; No preincubation): 32.9 ± 7.2 µM | IC50 [2, 5]: 45.6 ± 14.1 µM | α (reversible inhibition type) [3]: 8.439 ± 6.336 | Vmax [3]: 232.2 ± 18.38 nmol/min/mg protein | type of reversible inhibition of CES1 [3]: mixed-type reversible inhibitors; also recorded: mixed competitive-noncompetitive inhibition; also recorded: mixed competitive-noncompetitive inhibitors

CC[C@@H]1CN2CCc3c([nH]c4cccc(OC)c34)[C@H]2C[C@@H]1/C(=C\OC)C(=O)OC [speciociliatine]
concentration dependence of CES1 inhibition [1]: concentration-dependent reversible inhibition | Ratio of Preincubation to No Preincubation (IC50, alkaloids) [2]: 1.18 | IC50 ([2]; No preincubation): 18.1 ± 4 µM | IC50 [2, 5]: 21.4 ± 2.48 µM | Cmax [4]: 308 nM | α (reversible inhibition type) [3]: 2.817 ± 1.666 | Vmax [3]: 210.5 ± 41.43 nmol/min/mg protein | type of reversible inhibition of CES1 [3]: mixed competitive-noncompetitive inhibitors | type of reversible inhibition of CES1 ([3]; listed as Speciociliatine): mixed-type reversible inhibitors; also recorded: mixed competitive-noncompetitive inhibition

CC[C@H]1CN2CCc3c([nH]c4cccc(OC)c34)[C@@H]2C[C@@H]1/C(=C\OC)C(=O)OC [speciogynine]
concentration dependence of CES1 inhibition [1]: concentration-dependent reversible inhibition | IC50 [1]: 54.3 µM | Ratio of Preincubation to No Preincubation (IC50, alkaloids) [2]: 1.22 | IC50 [2, 5]: 66.2 ± 29 µM

corynantheidine
concentration dependence of CES1 inhibition [1]: concentration-dependent reversible inhibition | Ratio of Preincubation to No Preincubation (IC50, alkaloids) [2]: 0.993 | α (reversible inhibition type) [3]: 8.767 ± 2.734 | type of reversible inhibition of CES1 [3]: mixed-type reversible inhibitors; also recorded: mixed competitive-noncompetitive inhibition; also recorded: mixed competitive-noncompetitive inhibitors

mitragynine
concentration dependence of CES1 inhibition [1]: concentration-dependent reversible inhibition | IC50 [1]: 38.9 µM and < 50 µM | Ratio of Preincubation to No Preincubation (IC50, alkaloids) [2]: 0.868 | IC50 ([2]; No preincubation): 38.9 ± 16.3 µM | IC50 [2, 5]: 33.8 ± 5.47 µM | α (reversible inhibition type) [3]: ∞ | Vmax [3]: 224.2 ± 24.37 nmol/min/mg protein | type of reversible inhibition of CES1 [3]: purely competitive inhibitor; also recorded: pure competitive inhibition
